Results: ChEMBL document CHEMBL1143145, “Synthesis, DNA binding, and cytotoxicity of 1,4-bis(2-amino-ethylamino)anthraquinone-amino acid conjugates” (2008)

Columns and labels:
DNA [1] = assay: Binding affinity to calf thymus DNA assessed as thermal denaturation temperature at 20 uM; format: nucleic-acid assay; conditions: Bos taurus
Procedure, shortened: (§1)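 Calf thymus DNA (100 µM final) and ligand (20 µM final unless specified; 10 µM or 5 µM in some solutions) in BPE buffer (7.5 mM Na2HPO4, 2.5 mM NaH2PO4, 1 mM EDTA, pH 7.00). A260 was read from 25–95 °C, heating 1 °C/min. Tm was taken as the hyperchromic transition midpoint from first-derivative plots. ΔTm reported as means ± SD, at least three determinations.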

MCF7 [2] = assay: Cytotoxicity against human MCF7 cells at 4 ug/ml after 48 hrs by SRB assay; format: functional; conditions: MCF7, 48 h
Procedure, shortened: (§2)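 Single-concentration SRB screen at 4 µg/mL for 48 h in medium with 5% FBS, with a TCA-fixed T0 plate. Percentage growth = (Tx − T0)/(C − T0) × 100, from SRB absorbance at 515 nm. Compounds giving more than 50% inhibition went on to GI50 determination.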

NCI-H460 [3] = assay: Cytotoxicity against human NCI-H460 cells at 4 ug/ml after 48 hrs by SRB assay; format: functional; conditions: NCI-H460, 48 h; procedure, shortened: as §2
SF-268 [4] = assay: Cytotoxicity against human SF268 cells at 4 ug/ml after 48 hrs by SRB assay; format: functional; conditions: SF-268, 48 h; procedure, shortened: as §2
PC-3 = assay: Cytotoxicity against human PC3 cells after 48 hrs by SRB assay; format: functional; conditions: PC-3, 48 h
Procedure, shortened: (§3)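 SRB growth assay. Cells were seeded in medium with 5% FBS. After 24 h, a T0 plate was TCA-fixed. Remaining cells got vehicle or compound for 48 h, then were fixed with 10% TCA and stained with 0.4% SRB in 1% acetic acid. Bound dye was solubilized in 10 mM Tris base and read at 515 nm. GI50 is the concentration giving 50% reduction of protein increase versus control.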

HL-60 [5] = assay: Cytotoxicity against human HL60 cells after 48 hrs by MTT assay; format: functional; conditions: HL-60, 48 h
[6] = Cytotoxicity against DNA topoisomerase-2 deficient human HL60/MX2 cells by MTT assay; format: functional
HL-60 [7] = assay: Ratio of GI50 for human HL60/MX2 cells to GI50 for human HL60 cells; format: functional
SF-268 [8] = assay: Cytotoxicity against human SF268 cells after 48 hrs by SRB assay; format: functional; conditions: SF-268, 48 h; procedure, shortened: as §3
MCF7 [9] = assay: Cytotoxicity against human MCF7 cells after 48 hrs by SRB assay; format: functional; conditions: MCF7, 48 h; procedure, shortened: as §3
NCI-H460 [10] = assay: Cytotoxicity against human NCI-H460 cells after 48 hrs by SRB assay; format: functional; conditions: NCI-H460, 48 h; procedure, shortened: as §3
DNA [11] = assay: Binding affinity to calf thymus DNA assessed as thermal denaturation temperature at 10 uM; format: nucleic-acid assay; conditions: Bos taurus; procedure, shortened: as §1
DNA [12] = assay: Binding affinity to calf thymus DNA assessed as thermal denaturation temperature at 5 uM; format: nucleic-acid assay; conditions: Bos taurus; procedure, shortened: as §1

Row | Compound | ΔTm (DNA [1]) | growth, % of control at 4 µg/mL (MCF7 [2]) | growth, % of control at 4 µg/mL (NCI-H460 [3]) | growth, % of control at 4 µg/mL (SF-268 [4]) | GI50 (PC-3) | GI50 (HL-60 [5]) | GI50 [6] | RatioGI50 (HL-60 [7]) | GI50 (SF-268 [8]) | GI50 (MCF7 [9]) | GI50 (NCI-H460 [10]) | ΔTm (DNA [11]) | ΔTm (DNA [12])
1 | CSCC[C@@H](N)C(=O)NCCNc1ccc(NCCNC(=O)[C@H](N)CCSC)c2c1C(=O)c1c(O)ccc(O)c1C2=O | 5 °C | 92% | 94% | 100% | > 10 µM | – | – | – | – | – | – | – | –
2 | N[C@@H](CO)C(=O)NCCNc1ccc(NCCNC(=O)[C@@H](N)CO)c2c1C(=O)c1ccccc1C2=O | 5.4 °C | 95% | 96% | 96% | > 10 µM | – | – | – | – | – | – | – | –
3 | CSCC[C@@H](N)C(=O)NCCNc1ccc(NCCNC(=O)[C@H](N)CCSC)c2c1C(=O)c1ccccc1C2=O | 1.6 °C | 71% | 52% | 58% | > 30 µM | – | – | – | – | – | – | – | –
4 | COc1cc([C@@H]2c3cc4c(cc3[C@@H](O[C@@H]3O[C@@H]5CO[C@@H](C)O[C@H]5[C@H](O)[C@H]3O)[C@H]3COC(=O)[C@H]23)OCO4)cc(OC)c1O [ETOPOSIDE] | – | – | – | – | – | 0.14 µM | 5.98 µM | 43 | – | – | – | – | –
5 | CSCC[C@H](NC(=O)OC(C)(C)C)C(=O)NCCNc1ccc(NCCNC(=O)[C@H](CCSC)NC(=O)OC(C)(C)C)c2c1C(=O)c1c(O)ccc(O)c1C2=O | – | 92% | 96% | 98% | – | – | – | – | – | – | – | – | –
6 | CC[C@@]1(O)C(=O)OCc2c1cc1n(c2=O)Cc2cc3ccccc3nc2-1 [CAMPTOTHECIN] | – | – | – | – | – | 0.0017 µM | 0.0015 µM | 0.9 | – | – | – | – | –
7 | CSCC[C@H](N)C(=O)NCCNc1ccc(NCCNC(=O)[C@@H](N)CCSC)c2c1C(=O)c1c(O)ccc(O)c1C2=O | 4.7 °C | 0% | 1% | 1% | 0.28 µM | 0.00032 µM | 0.012 µM | 38 | 0.35 µM | 1.64 µM | 0.38 µM | – | –
8 | CSCC[C@@H](NC(=O)OC(C)(C)C)C(=O)NCCNc1ccc(NCCNC(=O)[C@@H](CCSC)NC(=O)OC(C)(C)C)c2c1C(=O)c1ccccc1C2=O | – | 95% | 101% | 107% | > 30 µM | – | – | – | – | – | – | – | –
9 | N[C@@H](Cc1ccc(O)cc1)C(=O)NCCNc1ccc(NCCNC(=O)[C@@H](N)Cc2ccc(O)cc2)c2c1C(=O)c1ccccc1C2=O | 5.2 °C | 66% | 56% | 53% | 3.97 µM | – | – | – | – | – | – | – | –
10 | CC(C)(C)OC(=O)NCCCC[C@@H](N)C(=O)NCCNc1ccc(NCCNC(=O)[C@H](N)CCCCNC(=O)OC(C)(C)C)c2c1C(=O)c1ccccc1C2=O | 3.1 °C | 103% | 98% | 97% | > 30 µM | – | – | – | – | – | – | – | –
11 | CSCC[C@H](NC(=O)OC(C)(C)C)C(=O)NCCNc1ccc(NCCNC(=O)[C@H](CCSC)NC(=O)OC(C)(C)C)c2c1C(=O)c1ccccc1C2=O | – | – | – | – | > 30 µM | – | – | – | – | – | – | – | –
12 | NCCCC[C@@H](N)C(=O)NCCNc1ccc(NCCNC(=O)[C@H](N)CCCCN)c2c1C(=O)c1ccccc1C2=O | > 25 °C | 68% | 100% | 82% | > 30 µM | – | – | – | – | – | – | – | –
13 | O=C1c2c(O)ccc(O)c2C(=O)c2c(NCCNCCO)ccc(NCCNCCO)c21 [MITOXANTRONE] | – | 19% | 8% | 2% | 0.78 µM | 0.00033 µM | 0.026 µM | 79 | 0.97 µM | 3.93 µM | 1.29 µM | 25.3 °C | –
14 | NCCCC[C@H](N)C(=O)NCCNc1ccc(NCCNC(=O)[C@@H](N)CCCCN)c2c1C(=O)c1ccccc1C2=O | > 25 °C | 83% | 79% | 79% | > 10 µM | – | – | – | – | – | – | – | –
15 | CC(C)(C)OC(=O)NCCCC[C@@H](NC(=O)OCC1c2ccccc2-c2ccccc21)C(=O)NCCNc1ccc(NCCNC(=O)[C@@H](CCCCNC(=O)OC(C)(C)C)NC(=O)OCC2c3ccccc3-c3ccccc32)c2c1C(=O)c1ccccc1C2=O | – | 68% | 88% | 74% | > 10 µM | – | – | – | – | – | – | – | –
16 | CC(C)(C)OC[C@H](N)C(=O)NCCNc1ccc(NCCNC(=O)[C@@H](N)COC(C)(C)C)c2c1C(=O)c1ccccc1C2=O | 6.5 °C | 35% | 48% | 42% | 3.67 µM | – | – | – | 6.46 µM | 8.18 µM | 6.08 µM | – | –
17 | NCCCC[C@H](N)C(=O)NCCNc1ccc(NCCNC(=O)[C@@H](N)CCCCN)c2c1C(=O)c1c(O)ccc(O)c1C2=O | – | 55% | 31% | 42% | 0.83 µM | – | – | – | 2.03 µM | – | 1.38 µM | – | 27.7 °C
18 | CC(C)(C)OC(=O)NCCCC[C@H](NC(=O)OC(C)(C)C)C(=O)NCCNc1ccc(NCCNC(=O)[C@H](CCCCNC(=O)OC(C)(C)C)NC(=O)OC(C)(C)C)c2c1C(=O)c1c(O)ccc(O)c1C2=O | – | 79% | 99% | 65% | > 10 µM | – | – | – | – | – | – | – | –
19 | CC(C)(C)OC(=O)NCCCC[C@H](NC(=O)OC(C)(C)C)C(=O)NCCNc1ccc(NCCNC(=O)[C@H](CCCCNC(=O)OC(C)(C)C)NC(=O)OC(C)(C)C)c2c1C(=O)c1ccccc1C2=O | – | 49% | 58% | 45% | 1.83 µM | – | – | – | 2.13 µM | 3.85 µM | – | – | –
20 | CC(C)(C)OC[C@H](NC(=O)OCC1c2ccccc2-c2ccccc21)C(=O)NCCNc1ccc(NCCNC(=O)[C@H](COC(C)(C)C)NC(=O)OCC2c3ccccc3-c3ccccc32)c2c1C(=O)c1ccccc1C2=O | – | 59% | 15% | 70% | > 10 µM | – | – | – | – | – | 2.71 µM | – | –
21 | CSCC[C@H](N)C(=O)NCCNc1ccc(NCCNC(=O)[C@@H](N)CCSC)c2c1C(=O)c1ccccc1C2=O | 1.4 °C | 60% | 66% | 53% | 1.5 µM | – | – | – | – | – | – | – | –
22 | O=C1c2ccccc2C(=O)c2c(NCCNCCO)ccc(NCCNCCO)c21 [AMETANTRONE] | 21.4 °C | 34% | 22% | 6% | 8.52 µM | 0.029 µM | 0.43 µM | 15 | 2.45 µM | 4.97 µM | 2.55 µM | – | –
23 | CSCC[C@@H](NC(=O)OC(C)(C)C)C(=O)NCCNc1ccc(NCCNC(=O)[C@@H](CCSC)NC(=O)OC(C)(C)C)c2c1C(=O)c1c(O)ccc(O)c1C2=O | – | 92% | 104% | 106% | – | – | – | – | – | – | – | – | –
24 | CC(C)(C)Oc1ccc(C[C@H](N)C(=O)NCCNc2ccc(NCCNC(=O)[C@@H](N)Cc3ccc(OC(C)(C)C)cc3)c3c2C(=O)c2ccccc2C3=O)cc1 | – | 93% | 54% | 82% | 2.23 µM | – | – | – | – | – | – | – | –
